Results from the EternaBench riboswitch data.

Test system: MS2 coat protein
Experiment: apparent Kd, MS2 coat protein; higher = weaker binding; RNA-MaP array; FMN 200 µM where present
How it was run: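 Each design was made on Illumina sequencing-chip clusters by stalled E. coli RNA polymerase and titrated with SNAP-549-labelled MS2 coat protein from 0.7 or 1.5 nM, doubling to 3 µM, in the absence and then the presence of constant ligand. The buffer was 100 mM Tris-HCl pH 7.5, 80 mM KCl, 4 mM MgCl2, BSA, DTT, yeast tRNA and Tween-20. The apparent Kd is the median of filtered per-cluster fits of binding curves, with green signal normalised to red-channel RNA signal and control-cluster median Fmax.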

[1] = designed as: OFF switch for flavin mononucleotide, no ligand
[2] = ligand present: flavin mononucleotide, designed as: OFF switch for flavin mononucleotide
[3] = designed as: ON switch for flavin mononucleotide, no ligand
[4] = ligand present: flavin mononucleotide, designed as: ON switch for flavin mononucleotide

Row | Sequence | apparent Kd [1] | apparent Kd [2] | apparent Kd [3] | apparent Kd [4]
1 | AGAUGGUCAGGAUAUGCGUGAAGAAUAAAACAAAUAACAACGCAGAAGGGACAUGAGGAUCACCCAUGUCAUCA | 0.0219 µM | 0.0173 µM | – | –
2 | UGAACUCAUGUAGGAUAUGCAUGGCGAAGCUACGCAGAAGGACAUGAGGAUCACCCAUGUUCUAGCGUCUGAGUACAGAUGCAA | 0.148 µM | 0.118 µM | – | –
3 | GGGCACGGAGGAUAUACAUGAGGAUCACCCAUGUGAUUAGGGCAGUACUUGCCGAUCCGUAGAAGGUUGGCCGA | 0.0261 µM | 0.0268 µM | – | –
4 | GUAGCUAUCGGAGGAUAUUCAUAGCGGAAACGGACAUGAGGAUCACCCAUGUGGCUAAAGCCUUGGGAGAAGGCCGAUAGCUAC | – | – | 0.0258 µM | 0.00664 µM
5 | GCCAGAGCAGGAUAUCUAAUAUGUCACAUGAGGAUCACCCAUGUCCAGCGAAAGCUGGAGGGAGAAGGGCUCUGGC | 0.0656 µM | 0.0244 µM | – | –
6 | GUCGGGUCUCACGCGUCGGUCCACAUGAGGAUCACCCAUGUCAAGGAUAUAGCGUCUUCCGGGCGUUAGAAGGUGGCCAUUGGU | 0.0266 µM | 0.061 µM | – | –
7 | UGGCCGAAGUUAGGAUAUUGGUUAGGGACGGACUAAGAAGGAGCACAUACAUGAGGAUCACCCAUGUUAGAAGAAGAUCCUCCA | 0.0293 µM | 0.0267 µM | – | –
8 | CUUAGACAUGAGGAUCACCCAUGUGAGGAUAUGAUGCGAUCGUCGAAAGACGAUAGCAUCAGAAGGUACAAAUG | 0.086 µM | 0.067 µM | – | –
9 | CGCAUGCGUAGAAUUAGCAGCUGACAGGAUAUGACAUGAGGAUCACCCAUGUGAAUUAAGAAGAGUCAGAAGGGUCACGAUGCG | 0.00998 µM | 0.00998 µM | – | –
10 | GUAGCAAUCGGAGGAUAUUCAUAGCCGAAAGGCACAUGAGGAUCACCCAUGUGGCGAAAGCCUUGGGAGAAGGCCGAUUGCUAC | – | – | 0.324 µM | 0.018 µM
11 | AUGGUUGUCGUAGGAUAUGUAGGAUAUUCCUACAUGAGGAUCACCCAUGUUCGCAUGGAAGAAGGACAGAAGGACGAUGACCAA | – | – | 0.531 µM | 0.0211 µM
12 | UAGUGCAUUAGAGGAUAUUCUUACGACACGAGUAAGACAUGAGGAUCACCCAUGUUGUGGCAUGGGAAGAAGGCUGAUGUGCUA | – | – | 0.06 µM | 0.0145 µM
13 | ACAUGAGGAUCUCCCAUGUAAAAUUAGGAUAUAUGACUGCACAUGAGGAUCACCCAUGUUUUACCGUAGAAGGGAUAAAUAAUU | – | – | 0.867 µM | 0.855 µM
14 | AAUAAACACACAGGAUAUAGCAUCGUCGGUAUGAACUUAAAGACGACGAUGCUAGAAGGGUGAACACAUGAGGAUCACCCAUGU | – | – | 0.232 µM | 0.0391 µM
15 | ACAUGAGGAUCACCCAUGUGUCAACCAGAAGGCACAUUACGUAUUUCUAUGUGUGCGUAAAUAAGUGAGGAUAUGGAUAAUAGA | – | – | 0.0112 µM | 0.00721 µM
16 | GCCUGUGAAGGAUAUACAUGAGGAUCACCCAUGUGGCGGAUAUACCCGCCGAGACCGUGUAGAAGGUCAUAGUA | 0.044 µM | 0.0408 µM | – | –
17 | GUUAUUUAUGUAGGAUAUGCGAGGCGAGCCUGAGCAGAAGGACAUGAGGAUCACCCAUGUAUUGCGGUUUGUGUUCAGAUCGCU | 0.0179 µM | 0.0256 µM | – | –
18 | AAACACGGACAUGAGGAUCACCCAUGUGGCGAAAGCCUUGGGAGAAGGCCGAUAGCAAAGCUAUCGGAGGAUAUUCAUACCGUG | – | – | 1.2 µM | 0.061 µM

Row | Sequence | apparent Kd [1] | apparent Kd [2] | apparent Kd [3] | apparent Kd [4]
19 | GAGUAGAUAGCAGGAUAUCUAUUUCCUACAUGAGGAUCACCCAUGUAGAUGAUCACCCAUGUAAAGGAGAAGGGCUAUCUAUUC | – | – | 0.355 µM | 0.16 µM
20 | GUAGCAUACCGAGGAUAUUCAUACCGGAAACGGACAUGAGGAUCACCCAUGUGGCGAAAGCCUUUGGAGAAGGCGGAAUGCUAC | – | – | 0.0132 µM | 0.0117 µM
21 | UGUUAUUAGACAGGAUAUUGAAUGUUAAGUAUUAACAUGAGGAUCACCCAUGUAUUUGAUUGGUACAAGAAGGGUCAUGUUUGU | – | – | 0.323 µM | 0.659 µM
22 | GUAUAUAUUACAUGAGGAUCACCCAUGUCAGAACGGGUAAUCAGAAGGUAGUAUUAGAGAAAGAUUAAGGAUAUGAUUAUAUAC | – | – | 0.231 µM | 0.0811 µM
23 | AGCUGUGGCCAAGGAUAUCUAACCUUAAAUACCGACGUAUAGUCGGACAUGAGGAUCACCCAUGUGGAGAAGGUGGUCUCAGCA | 0.0253 µM | 0.0373 µM | – | –
24 | CACAGGGAUUCAGGAUAUAUUAGCCGAGGCCGCGUAGAAGGGAAAUCCUGACAUGAGGAUCACCCAUGUUAACCCACUUUCCAU | – | – | 0.0282 µM | 0.0288 µM
25 | UCAACCGGCGCCGGUUGAACAUGAGGAUCACCCAUGUACUCCAGAAGGCCGCCCAAGAACGGAGUGGAGGAUAUGGAAGUUCUC | – | – | 0.0473 µM | 0.0301 µM
26 | UUGGUAUCUGCAGGAUAUUGUAUUUUAAUACUUCAAGAAGGGCAUUACAUGAGGAUCACCCAUGUUUACAUGGUCAUAUUAGUU | 0.0261 µM | 0.0208 µM | – | –
27 | UCACAGUGUCGUUAUCCGUAGCGAACAUGAGGAUCACCCAUGUAGGAUAUGUUAUUAAACUAAUAACAGAAGGACGUUGGUCGG | 0.0367 µM | 0.22 µM | – | –
28 | UCGGCGCGAGGAUAUGCGGCUUGUGCUUCGGGCCCUCGCGUACAUGAGGAUCACCCAUGUAGAAGGCGCGCCGC | 0.12 µM | 0.0917 µM | – | –
29 | UGGUACUAGGGAGGAUAUGGGAAGAUACAUGAGGAUCACCCAUGUUUAAGAAUGCCGAGAGGCAACUAGAAGGCCCUAGAACCU | – | – | 0.406 µM | 0.0197 µM
30 | ACAUGAGGAUCACCCAUGUUUAUUGGGUACUAUACUAUCAGCAAGGAUAUGCAAAUUUUUUUUACGCAGAAGGUGCAGGAACCU | 0.523 µM | 0.334 µM | – | –
31 | GGUCCGUGUACAUGAGGAUCACCCAUGUCGAUGUUUCCUGGACAGGAUAUAUGCUUAAUACCGACAUAGAAGGGUCCACGUGUG | – | – | 0.0911 µM | 0.191 µM
32 | ACCCGCAGCCGUCAGGAUAUGUUCGCGUCAACAUGAGGAUCACCCAUGUGUGACAAGAAGUACACGCAGAAGGGAUCAAUGCGGG | – | – | 0.0164 µM | 0.0183 µM
33 | AUAUGGAAUACAGGAUAUGUAAGUUUUAAGUGUAUUGGUUAUUACUUUACAACAGAAGGGUAUUACAUGAGGAUCACCCAUGUA | – | – | 0.0132 µM | 0.0107 µM
34 | UGUCGGAGCAGAGGAUAUUACAUGAGGAUCACCCAUGUAUGAACCAAUAGCUGGAAACAGCAAUGAAAGAAGGCUGCUCCGACA | 0.00538 µM | 0.00513 µM | – | –
35 | UGAUCUAUGUAGAAGGCCCAUAUCUAUAUUUAGGGAGGAUAUACAUGAGGAUCACCCAUGUAUAGAGCGGGUGGACCCGUCACC | 0.0267 µM | 0.0621 µM | – | –
36 | AACAAUCACAUAGGAUAUAGAAUAUUAUAUUUUUACAUGAGGAUCACCCAUGUUUUAUUGGGAUUCUAGAAGGAUGAGUAAUAA | – | – | 0.162 µM | 0.0909 µM
